Assay [1] addresses T1, Prp (Staphylococcus aureus, UniProt Q2FXS9). The assay can be described thus: Fluorogenic peptide cleavage assay, Michaelis-Menten kinetics of wild-type Prp. In kind it is biochemical. Conditions: pH 7.0.
The target of assay [2] is T1, Prp. The assay can be described thus: Reaction of Prp with Ellman's reagent under non-denaturing conditions. (In general: In Ellman's method for cholinesterases, released thiocholine reacts with DTNB.)
In assay [3] the target is T1, Prp. The assay can be described thus: Inhibition of Prp by chloromethylketone-containing substrate peptide. In kind it is biochemical. A digest of the protocol: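 Recombinant S. aureus Prp was purified on Ni-NTA, with the His6-SUMO tag removed by Ulp1. It was tested in a fluorogenic peptide cleavage assay in 50 mM sodium phosphate pH 7.0 with 1.5 mM DTT, 2.35 mM EDTA and 2.53% DMSO (final). Fluorescence (ex 325/em 414 nm) was read every 8 s for 10 min at ambient temperature. Percent inhibition was taken from initial velocities relative to a no-inhibitor control.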

Where “and” joins values, the source holds several entries; their conditions need not be identical. Equal entries are not always repeated. * marks the point of attachment. CH2Cl = ClC*

T1 sequence (Q2FXS9 whole entry): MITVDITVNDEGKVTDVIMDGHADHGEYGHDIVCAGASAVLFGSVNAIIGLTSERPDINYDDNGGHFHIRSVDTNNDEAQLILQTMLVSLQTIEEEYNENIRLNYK

“2-aminobenzoic acid-KLNLQFFASKK-dinitrophenol [fluorogenic substrate]”: on Prp [1] (ET constrained to 42.765 nM active sites (2 per dimer)), the “turnover number (kcat)” value was 0.0458 ± 0.0014 s⁻¹ and 0.05 ± 0.00 s⁻¹. On Prp [1], the “specificity constant (kcat/Km)” value is 251100 ± 39300 M⁻¹ s⁻¹ and 250000 ± 40000 M⁻¹ s⁻¹.

As for `O=C(O)c1cc(SSc2ccc([N+](=O)[O-])c(C(=O)O)c2)ccc1[N+](=O)[O-]` [Ellman’s reagent, 5,5′-dithiobis(2-nitrobenzoic acid)], at Prp [2], the “reaction with Prp (qualitative)” value is reported as “readily reacts”.

As for Ac-KLNLQFF-CH2Cl, at Prp [3], the “inhibition of Prp (qualitative)” value is given as “inhibited”.

Values taken from paper PMC5397363 (Molecular microbiology, 2017).
